Results as given in paper PMC6606825 (Journal of Ginseng Research, 2018).

Assay: Pharmacokinetics of CK and its metabolite 20
Format: in vivo, healthy Chinese volunteers
Summary of the method: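 Healthy adults given one oral tablet dose fasting (overnight, or 10 h in a crossover food-effect arm); 30 subjects from the 100/200/400 mg groups were pooled with 24 from 200 mg fasting periods. Plasma was stored at −70°C, extracted with MTBE plus internal standards and assayed by LC-MS/MS. Cmax was observed and AUClast calculated by linear trapezoid, each divided by dose. The metabolite/parent ratio was also calculated. Genotyping used Sequenom MassARRAY, and log-transformed values were compared by one-way ANOVA.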

[1] = ABCC4 rs1151471 CC, n = 2, mean (SD)
[2] = ABCC4 rs2274406 TT (first line), mean (SD)
[3] = ABCC4 rs2274406 TT (third line), mean (SD)
[4] = ABCG2 rs2054576 AA (first line), mean (SD)
[5] = ABCG2 rs2054576 AA (third line), mean (SD)

Q: Which “dose-normalized exposure among the groups” value (100, 200, 400 mg single-dose groups and food-effect trial, fasting) does the source give for `CC(C)=CCC[C@](C)(O[C@@H]1O[C@H](CO)[C@@H](O)[C@H](O)[C@H]1O)[C@H]1CC[C@]2(C)[C@@H]1[C@H](O)C[C@@H]1[C@@]3(C)CC[C@H](O)C(C)(C)[C@@H]3CC[C@]12C` [Ginsenoside compound K, 20-O-beta-D-glucopyranosyl-20(S)-protopanaxadiol] here?
A: not significantly different

Q: What about the “CK AUClast/D” value (ABCB1 rs1045642 AA, mean (SD)) of the same molecule?
A: 28.81 (11.93)

Q: What about the “CK Cmax/D” value (ABCB1 rs1045642 AA, mean (SD)) of the same molecule?
A: 4.03 (1.47)

Q: And the “CK AUClast/D” value (ABCB1 rs1045642 AG, mean (SD))?
A: 27.71 (15.58)

Q: What about the “CK Cmax/D” value (ABCB1 rs1045642 AG, mean (SD)) of the same molecule?
A: 3.50 (1.91)

Q: What about the “CK AUClast/D” value (ABCB1 rs1045642 GG, mean (SD)) of the same molecule?
A: 31.19 (22.91)

Q: And the “CK Cmax/D” value (ABCB1 rs1045642 GG, mean (SD))?
A: 4.13 (2.82)

Q: And the “CK AUClast/D” value (ABCB1 rs1128503 AA, mean (SD))?
A: 28.07 (15.30)

Q: And the “CK Cmax/D” value (ABCB1 rs1128503 AA, mean (SD))?
A: 3.67 (1.80)

Q: And the “CK AUClast/D” value (ABCB1 rs1128503 AG, mean (SD))?
A: 28.43 (20.03)

Q: What about the “CK Cmax/D” value (ABCB1 rs1128503 AG, mean (SD)) of the same molecule?
A: 3.66 (2.34)

Q: What about the “CK AUClast/D” value (ABCB1 rs1128503 GG, mean (SD)) of the same molecule?
A: 33.81 (17.43)

Q: What about the “CK Cmax/D” value (ABCB1 rs1128503 GG, mean (SD)) of the same molecule?
A: 4.67 (3.44)

Q: And the “CK AUClast/D” value (ABCB1 rs2032582 AA, mean (SD))?
A: 26.68 (12.71)

Q: And the “CK Cmax/D” value (ABCB1 rs2032582 AA, mean (SD))?
A: 3.81 (2.02)

Q: What about the “CK AUClast/D” value (ABCB1 rs2032582 CA, mean (SD)) of the same molecule?
A: 27.47 (15.11)

Q: And the “CK Cmax/D” value (ABCB1 rs2032582 CA, mean (SD))?
A: 3.46 (1.72)

Q: And the “CK AUClast/D” value (ABCB1 rs2032582 CC, mean (SD))?
A: 33.69 (25.60)

Q: What about the “CK Cmax/D” value (ABCB1 rs2032582 CC, mean (SD)) of the same molecule?
A: 4.42 (3.14)

Q: What about the “CK AUClast/D” value (ABCC2 rs717620 CC, mean (SD)) of the same molecule?
A: 31.60 (19.89)

Q: What about the “CK Cmax/D” value (ABCC2 rs717620 CC, mean (SD)) of the same molecule?
A: 3.98 (2.30)

Q: What about the “CK AUClast/D” value (ABCC2 rs717620 CT, mean (SD)) of the same molecule?
A: 25.18 (13.50)

Q: And the “CK Cmax/D” value (ABCC2 rs717620 CT, mean (SD))?
A: 3.48 (2.01)

Q: And the “CK AUClast/D” value (ABCC2 rs2273697 GA, mean (SD))?
A: 35.66 (26.59)

Q: What about the “CK Cmax/D” value (ABCC2 rs2273697 GA, mean (SD)) of the same molecule?
A: 4.74 (3.23)

Q: And the “CK AUClast/D” value (ABCC2 rs2273697 GG, mean (SD))?
A: 25.98 (12.06)

Q: What about the “CK Cmax/D” value (ABCC2 rs2273697 GG, mean (SD)) of the same molecule?
A: 3.35 (1.44)

Q: And the “CK AUClast/D” value (ABCC2 rs2756109 GG, mean (SD))?
A: 27.59 (12.16)

Q: What about the “CK AUClast/D” value (ABCC2 rs3740066 CC, mean (SD)) of the same molecule?
A: 32.09 (20.46)

Q: And the “CK Cmax/D” value (ABCC2 rs3740066 CC, mean (SD))?
A: 4.02 (2.37)

Q: And the “CK Cmax/D” value (ABCC2 rs3740066 CT, mean (SD))?
A: 3.3 (1.87)

Q: And the “CK AUClast/D” value (ABCC2 rs3740066 TT, n = 1)?
A: 55.95 (—)

Q: What about the “CK Cmax/D” value (ABCC2 rs3740066 TT, n = 1) of the same molecule?
A: 6.24 (—)

Q: What about the “CK AUClast/D” value (ABCC3 rs4148416 CC, mean (SD)) of the same molecule?
A: 29.20 (18.77)

Q: What about the “CK Cmax/D” value (ABCC3 rs4148416 CC, mean (SD)) of the same molecule?
A: 3.72 (2.07)

Q: And the “CK AUClast/D” value (ABCC3 rs4148416 CT, mean (SD))?
A: 27.15 (14.29)

Q: And the “CK Cmax/D” value (ABCC3 rs4148416 CT, mean (SD))?
A: 3.78 (2.53)

Q: What about the “CK AUClast/D” value (ABCC3 rs4793665 CT, mean (SD)) of the same molecule?
A: 29.14 (12.55)

Q: What about the “CK Cmax/D” value (ABCC3 rs4793665 CT, mean (SD)) of the same molecule?
A: 4.04 (2.17)

Q: And the “CK AUClast/D” value (ABCC3 rs4793665 TT, mean (SD))?
A: 28.53 (18.94)

Q: What about the “CK Cmax/D” value (ABCC3 rs4793665 TT, mean (SD)) of the same molecule?
A: 3.65 (2.19)

Q: What about the “CK AUClast/D” value (ABCC3 rs12051822 GA, mean (SD)) of the same molecule?
A: 23.66 (11.90)

Q: And the “CK Cmax/D” value (ABCC3 rs12051822 GA, mean (SD))?
A: 3.09 (1.13)

Q: And the “CK AUClast/D” value (ABCC3 rs12051822 GG, mean (SD))?
A: 30.37 (18.95)

Q: And the “CK Cmax/D” value (ABCC3 rs12051822 GG, mean (SD))?
A: 3.96 (2.39)

Q: What about the “CK AUClast/D” value [1] of the same molecule?
A: 13.68 (2.21)

Q: And the “CK Cmax/D” value [1]?
A: 2.08 (0.39)

Q: And the “CK AUClast/D” value (ABCC4 rs1151471 TC, mean (SD))?
A: 24.64 (13.71)

Q: What about the “CK Cmax/D” value (ABCC4 rs1151471 TC, mean (SD)) of the same molecule?
A: 3.32 (2.06)

Q: And the “CK AUClast/D” value (ABCC4 rs1151471 TT, mean (SD))?
A: 32.65 (19.80)

Q: What about the “CK Cmax/D” value (ABCC4 rs1151471 TT, mean (SD)) of the same molecule?
A: 4.16 (2.32)

Q: And the “CK AUClast/D” value (ABCC4 rs1189437 GG, n = 1)?
A: 12.12 (−)

Q: What about the “CK Cmax/D” value (ABCC4 rs1189437 GG, n = 1) of the same molecule?
A: 1.80 (−)

Q: And the “CK AUClast/D” value (ABCC4 rs1189437 GT, mean (SD))?
A: 20.77 (9.40)

Q: What about the “CK Cmax/D” value (ABCC4 rs1189437 GT, mean (SD)) of the same molecule?
A: 2.74 (1.29)

Q: What about the “CK AUClast/D” value (ABCC4 rs1189437 TT, mean (SD)) of the same molecule?
A: 31.84 (19.14)

Q: What about the “CK Cmax/D” value (ABCC4 rs1189437 TT, mean (SD)) of the same molecule?
A: 4.06 (2.19)

Q: And the “CK AUClast/D” value (ABCC4 rs1751034 TC, mean (SD))?
A: 18.58 (7.25)

Q: And the “CK Cmax/D” value (ABCC4 rs1751034 TC, mean (SD))?
A: 2.45 (0.95)

Q: What about the “CK AUClast/D” value (ABCC4 rs1751034 TT, mean (SD)) of the same molecule?
A: 32.53 (18.96)

Q: And the “CK Cmax/D” value (ABCC4 rs1751034 TT, mean (SD))?
A: 4.23 (2.32)

Q: What about the “CK AUClast/D” value (ABCC4 rs2274406 CT, mean (SD)) of the same molecule?
A: 28.24 (19.96)

Q: What about the “CK Cmax/D” value (ABCC4 rs2274406 CT, mean (SD)) of the same molecule?
A: 3.68 (2.42)

Q: What about the “CK AUClast/D” value [2] of the same molecule?
A: 33.40 (14.80)

Q: What about the “CK Cmax/D” value [2] of the same molecule?
A: 4.70 (2.25)

Q: And the “CK AUClast/D” value [3]?
A: 26.57 (13.77)

Q: What about the “CK Cmax/D” value [3] of the same molecule?
A: 3.25 (1.32)

Q: And the “CK AUClast/D” value (ABCC4 rs2274407 CA, mean (SD))?
A: 28.22 (13.76)

Q: What about the “CK Cmax/D” value (ABCC4 rs2274407 CA, mean (SD)) of the same molecule?
A: 3.43 (1.35)

Q: And the “CK AUClast/D” value (ABCC4 rs2274407 CC, mean (SD))?
A: 28.81 (18.82)

Q: What about the “CK Cmax/D” value (ABCC4 rs2274407 CC, mean (SD)) of the same molecule?
A: 3.84 (2.38)

Q: And the “CK AUClast/D” value (ABCC4 rs4148546 AA, mean (SD))?
A: 26.51 (15.61)

Q: And the “CK Cmax/D” value (ABCC4 rs4148546 AA, mean (SD))?
A: 3.43 (1.93)

Q: And the “CK Cmax/D” value (ABCC4 rs4148546 GA, mean (SD))?
A: 3.49 (1.91)

Q: What about the “CK AUClast/D” value (ABCC4 rs4148546 GG, mean (SD)) of the same molecule?
A: 39.82 (26.88)

Q: What about the “CK Cmax/D” value (ABCC4 rs4148546 GG, mean (SD)) of the same molecule?
A: 4.87 (2.88)

Q: And the “CK AUClast/D” value (ABCC4 rs11568658 CC, mean (SD))?
A: 28.31 (19.56)

Q: What about the “CK AUClast/D” value [4] of the same molecule?
A: 25.61 (12.77)

Q: What about the “CK Cmax/D” value [4] of the same molecule?
A: 3.31 (1.53)

Q: And the “CK AUClast/D” value [5]?
A: 25.70 (13.01)

Q: What about the “CK Cmax/D” value [5] of the same molecule?
A: 3.29 (1.35)

Q: And the “CK AUClast/D” value (ABCG2 rs2054576 GA, mean (SD))?
A: 32.78 (22.38)

Q: And the “CK Cmax/D” value (ABCG2 rs2054576 GA, mean (SD))?
A: 4.31 (2.78)

Q: And the “CK AUClast/D” value (ABCG2 rs2231142 GG, mean (SD))?
A: 27.45 (13.31)

Q: And the “CK Cmax/D” value (ABCG2 rs2231142 GG, mean (SD))?
A: 3.51 (1.56)

Q: And the “CK AUClast/D” value (ABCG2 rs2231142 GT, mean (SD))?
A: 31.50 (23.56)

Q: And the “CK Cmax/D” value (ABCG2 rs2231142 GT, mean (SD))?
A: 3.89 (2.60)

Q: What about the “CK AUClast/D” value (ABCG2 rs2231142 TT, mean (SD)) of the same molecule?
A: 25.70 (13.01)

Q: What about the “CK Cmax/D” value (ABCG2 rs2231142 TT, mean (SD)) of the same molecule?
A: 3.29 (1.35)

Q: What about the “CK AUClast/D” value (ABCG2 rs2231148 AA, mean (SD)) of the same molecule?
A: 35.54 (21.89)

Q: And the “CK Cmax/D” value (ABCG2 rs2231148 AA, mean (SD))?
A: 4.43 (2.92)

Q: And the “CK AUClast/D” value (ABCG2 rs2231148 AT, mean (SD))?
A: 39.28 (26.36)

Q: What about the “CK Cmax/D” value (ABCG2 rs2231148 AT, mean (SD)) of the same molecule?
A: 4.87 (3.24)

Q: What about the “CK AUClast/D” value (ABCG2 rs2231148 TT, mean (SD)) of the same molecule?
A: 23.05 (8.91)

Q: And the “CK Cmax/D” value (ABCG2 rs2231148 TT, mean (SD))?
A: 3.09 (1.18)

Q: And the “CK AUClast/D” value (ABCG2 rs2725248 AA, mean (SD))?
A: 26.94 (18.76)

Q: And the “CK Cmax/D” value (ABCG2 rs2725248 AA, mean (SD))?
A: 3.68 (2.42)

Q: And the “CK AUClast/D” value (ABCG2 rs2725248 CA, mean (SD))?
A: 31.91 (15.94)

Q: And the “CK Cmax/D” value (ABCG2 rs2725248 CA, mean (SD))?
A: 3.96 (1.89)

Q: What about the “CK AUClast/D” value (ABCG2 rs2725248 CC, mean (SD)) of the same molecule?
A: 40.01 (16.71)
